Measured values reported in ChEMBL document CHEMBL4265933, “Rationally designed divalent caffeic amides inhibit amyloid-β fibrillization, induce fibril dissociation, and ameliorate cytotoxicity” (Eur J Med Chem, 2018).
The source made the active and inactive calls. No cut-off for these calls is given here.

Legend:
[1] = target: T1, Amyloid-beta precursor protein (Homo sapiens, UniProt P05067); test: Inhibition of amyloid beta (1 to 42) (unknown origin) assessed as fibril formation at 10 uM incubated with agitation for 1 min every hr measured over 80 hrs by thioflavin-T assay relative to control; set-up: scale not given: the % may be the effect or the level left
T1 sequence (P05067 whole entry): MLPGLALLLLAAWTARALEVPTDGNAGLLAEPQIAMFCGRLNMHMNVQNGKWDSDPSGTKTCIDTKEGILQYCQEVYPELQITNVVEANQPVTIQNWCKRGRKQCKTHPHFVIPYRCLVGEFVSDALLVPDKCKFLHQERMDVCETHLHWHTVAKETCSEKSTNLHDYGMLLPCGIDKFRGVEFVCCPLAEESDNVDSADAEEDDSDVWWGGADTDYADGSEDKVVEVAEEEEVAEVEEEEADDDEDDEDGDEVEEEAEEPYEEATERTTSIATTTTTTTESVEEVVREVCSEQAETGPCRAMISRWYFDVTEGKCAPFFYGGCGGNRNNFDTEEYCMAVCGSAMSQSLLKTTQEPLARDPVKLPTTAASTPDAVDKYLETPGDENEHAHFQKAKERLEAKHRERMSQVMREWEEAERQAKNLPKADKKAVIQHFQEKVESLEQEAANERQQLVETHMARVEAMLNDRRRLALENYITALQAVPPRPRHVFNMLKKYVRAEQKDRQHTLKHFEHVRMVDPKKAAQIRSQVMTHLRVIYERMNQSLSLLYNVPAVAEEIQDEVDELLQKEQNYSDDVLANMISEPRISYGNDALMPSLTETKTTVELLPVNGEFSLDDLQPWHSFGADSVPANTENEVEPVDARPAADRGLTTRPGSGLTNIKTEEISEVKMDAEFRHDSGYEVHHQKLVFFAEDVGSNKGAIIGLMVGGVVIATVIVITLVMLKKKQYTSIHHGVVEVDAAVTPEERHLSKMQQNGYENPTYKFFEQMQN

[2] = target: T1, Amyloid-beta precursor protein; test: Inhibition of amyloid beta (1 to 42) fibrillization (unknown origin) at 12.5 to 25 uM incubated with agitation for 1 min every hr measured over 80 hrs by transmission electron microscopy
Summary of the method: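 End-point Aβ(1–42) products after 80 h ThT incubation (50 µM peptide, 37 °C) with 12.5 or 25 µM compound were applied to Formvar carbon-coated copper grids for 5 min. Grids were water-washed and stained with 2% uranyl acetate. Imaging was by TEM at 120 kV.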

[3] = target: T1, Amyloid-beta precursor protein; test: Inhibition of amyloid beta (1 to 42) fibrillization (unknown origin) incubated with agitation for 1 min every hr measured over 80 hrs by thioflavin-T assay
SH-SY5Y [4] = test: Neuroprotective activity against amyloid beta (1 to 42 residues) induced cytotoxicity in human SH-SY5Y cells assessed as protection against amyloid beta (1 to 42 residues) induced decrease in cell viability at 0.01 uM after 24 hrs by LDH assay relative to control; format: functional
Summary of the method: (§1)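 SH-SY5Y cells (DMEM/F12, 5% FBS, 37 °C, 5% CO2) were seeded at 10,000 cells/well for 24 h, then switched to serum-free medium. Cells received 10 µL end-point Aβ(1–42) ThT-assay product (peptide co-incubated with compound) for 24 h. Cleared medium was incubated with LDH substrate 30 min at room temperature, dark, and read at 490 nm. Cell-free background was subtracted; 2% Triton X-100 lysis set 100% cytotoxicity. Triplicate.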

SH-SY5Y [5] = test: Neuroprotective activity against amyloid beta (1 to 42 residues) induced cytotoxicity in human SH-SY5Y cells assessed as protection against amyloid beta (1 to 42 residues) induced decrease in cell viability at 25 uM after 24 hrs by LDH assay relative to control; format: functional; summary of the method: as §1
SH-SY5Y [6] = test: Neuroprotective activity against amyloid beta (1 to 42 residues) induced cytotoxicity in human SH-SY5Y cells assessed as protection against amyloid beta (1 to 42 residues) induced decrease in cell viability after 24 hrs by LDH assay; format: functional, cell-based; summary of the method: as §1
Caenorhabditis elegans [7] = test: Protection against amyloid beta aggregation-induced paralysis in Caenorhabditis elegans CL4176 assessed as median survival time of worms at 40 uL pretreated with compound at 16 degC for 20 hrs followed by raising temperature to 25 degC (reference value: 42.2 hrs); format: functional
[8] = target: T1, Amyloid-beta precursor protein; test: Inhibition of amyloid beta (1 to 42) (unknown origin) assessed as fibril formation up to 100 uM incubated with agitation for 1 min every hr measured over 80 hrs by thioflavin-T assay
Summary of the method: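 Synthetic Aβ(1–42) was dissolved in DMSO and diluted to 50 µM in 20 mM phosphate buffer, pH 7.4 (1.5% final DMSO), with 5 µM ThT. Compound was added at 0.01–100 µM and samples were held at 37 °C, agitated 1 min hourly. Fluorescence (ex 442, em 485 nm) was read over 80 h. Background-subtracted 80 h signal was normalized to Aβ alone and fit to Y=100/(1+10^(X−LogIC50)). Triplicate, SEM.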

[9] = target: T1, Amyloid-beta precursor protein; test: Inhibition of amyloid beta (1 to 42) (unknown origin) assessed as fibril formation at 3.1 uM incubated with agitation for 1 min every hr measured over 80 hrs by thioflavin-T assay relative to control; set-up: scale not given: the % may be the effect or the level left
Summary of the method: (§2)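 Synthetic Aβ(1–42) taken up in DMSO, diluted to 50 μM in 20 mM PB pH 7.4 (final DMSO 1.5%) with 5 μM ThT, compound 0.01–100 μM. Incubated at 37 °C with 1 min agitation hourly for 80 h. ThT read at ex 442/em 485 nm. The 80 h signal, buffer-subtracted, normalized to Aβ alone. Independent triplicates, SEM; IC50 fitted to Y=100/(1+10^(X−LogIC50)).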

[10] = target: T1, Amyloid-beta precursor protein; test: Inhibition of amyloid beta (1 to 42) (unknown origin) assessed as fibril formation at 25 uM incubated with agitation for 1 min every hr measured over 80 hrs by thioflavin-T assay relative to control; set-up: scale not given: the % may be the effect or the level left; summary of the method: as §2
[11] = target: T1, Amyloid-beta precursor protein; test: Inhibition of amyloid beta (1 to 42) (unknown origin) assessed as fibril formation at 100 uM incubated with agitation for 1 min every hr measured over 80 hrs by thioflavin-T assay relative to control; set-up: scale not given: the % may be the effect or the level left; summary of the method: as §2
[12] = target: T1, Amyloid-beta precursor protein; test: Disaggregation of amyloid beta (1 to 42 residues) (unknown origin) preformed fibrils incubated with agitation for 1 min every hr measured over 80 hrs by thioflavin-T assay
Summary of the method: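 Preformed Aβ(1–42) fibrils (25 μM; peptide in DMSO diluted into 20 mM PB pH 7.4, shaken at least 4 days) mixed with compound at 0–100 μM and 5 μM ThT. Incubated at 37 °C with 1 min agitation hourly. Fluorescence read at ex 442/em 485 nm, buffer background subtracted. Final signal normalized to fibrils alone; triplicate; IC50 fitted to Y=100/(1+10^(X−LogIC50)).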

[13] = target: T1, Amyloid-beta precursor protein; test: Disaggregation of amyloid beta (1 to 42 residues) (unknown origin) preformed fibrils up to 100 uM measured immediately by Western blot analysis
Summary of the method: (§3)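 Preformed Aβ(1–42) fibrils incubated with compound at 0, 25, 50 or 100 μM for 0 or 14 days. Samples (20 μL plus SDS sample buffer) run on native 13% Tris-tricine gel without SDS, transferred to nitrocellulose at 250 mA for 75 min at 4 °C, blocked in 5% milk, probed with 4G8 and 6E10 plus anti-mouse IgG, ECL detection.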

[14] = target: T1, Amyloid-beta precursor protein; test: Disaggregation of amyloid beta (1 to 42 residues) (unknown origin) preformed fibrils up to 100 uM measured on day 14 by Western blot analysis; summary of the method: as §3
[15] = target: T1, Amyloid-beta precursor protein; test: Disaggregation of amyloid beta (1 to 42 residues) (unknown origin) preformed fibrils at 100 uM measured immediately by transmission electron microscopy
Summary of the method: (§4)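 Aβ(1–42) made by Fmoc solid-phase synthesis and HPLC-purified. Fibrils preformed by dissolving 0.1 mg peptide in DMSO, diluting in 20 mM PB pH 7.4, and shaking for at least 4 days. Fibrils mixed with compound (100 μM), sampled at time 0 or after 14 days, placed on carbon-coated grids, stained with 2% uranyl acetate and imaged by TEM at 120 kV.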

[16] = target: T1, Amyloid-beta precursor protein; test: Disaggregation of amyloid beta (1 to 42 residues) (unknown origin) preformed fibrils at 100 uM measured on day 14 by transmission electron microscopy; summary of the method: as §4
SH-SY5Y [17] = test: Neuroprotective activity against preformed amyloid beta (1 to 42 residues) fibril induced cytotoxicity in human SH-SY5Y cells assessed as protection against amyloid beta (1 to 42 residues) induced cell viability at 50 uM after 24 hrs by LDH assay (reference value: 17%); format: functional
Summary of the method: (§5)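 Preformed fibrils: 0.1 mg Aβ(1–42) in 6 µL DMSO was diluted into 880 µL 20 mM PB pH 7.4 and shaken ≥4 days. Fibrils were then held with 0, 25, 50 or 100 µM compound. SH-SY5Y cells in serum-free medium received 10 µL sample for 24 h. LDH release was read at 490 nm, background-subtracted, and normalized to 2% Triton X-100 lysis as 100%.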

SH-SY5Y [18] = test: Neuroprotective activity against preformed amyloid beta (1 to 42 residues) fibril induced cytotoxicity in human SH-SY5Y cells assessed as protection against amyloid beta (1 to 42 residues) induced cell viability at 100 uM after 24 hrs by LDH assay (reference value: 17%); format: functional; summary of the method: as §5
SH-SY5Y [19] = test: Neuroprotective activity against preformed amyloid beta (1 to 42 residues) fibril induced cytotoxicity in human SH-SY5Y cells assessed as protection against amyloid beta (1 to 42 residues) induced decrease in cell viability at 25 uM after 24 hrs by LDH assay; format: functional, cell-based; summary of the method: as §5
Caenorhabditis elegans [20] = test: Protection against amyloid beta aggregation-induced paralysis in Caenorhabditis elegans CL4176 assessed as survival rate of worms at 40 uL pretreated with compound at 16 degC for 20 hrs followed by raising temperature to 25 degC and measured at 26 hrs relative to control; format: functional
Summary of the method: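 About 130 eggs of transgenic C. elegans CL4176 (muscle myo-3p::Aβ(1–42)) were grown at 16 °C on NGM plates with E. coli OP50. Plates were pretreated with 40 µL of a 6.27 mM compound solution; nematode growth medium served as buffer control. Temperature was raised to 25 °C at L4. Unparalysed worms (~100–130 per condition) were counted every 2 h. Five trials.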

SMILES: O=C(/C=C/c1ccc(O)c(O)c1)NCCOCCOCCNC(=O)/C=C/c1ccc(O)c(O)c1
- Activity [1]: 64.7%
- inhibition [2]: inactive

SMILES: O=C(/C=C/c1ccc(O)c(O)c1)NCCCCc1cn(Cc2ccc(-c3ccc(Cn4cc(CCCCNC(=O)/C=C/c5ccc(O)c(O)c5)nn4)cc3)cc2)nn1
- Activity [1]: 61.8%

SMILES: C#CCCCNC(=O)/C=C/c1ccc(O)c(O)c1
- Activity [1]: 135%

SMILES: O=C(/C=C/c1ccc(O)c(O)c1)NCCOCCOCCOCCNC(=O)/C=C/c1ccc(O)c(O)c1
- Activity [1]: 79.4%
- inhibition [2]: inactive

SMILES: O=C(/C=C/c1ccc(O)c(O)c1)NCCOCCOCCOCCOCCNC(=O)/C=C/c1ccc(O)c(O)c1
- Activity [1]: 61.8%
- inhibition [2]: inactive

SMILES: O=C(/C=C/c1ccc(O)c(O)c1)O[C@H](Cc1ccc(O)c(O)c1)C(=O)NCc1cn(Cc2ccc(-c3ccc(Cn4cc(CNC(=O)[C@@H](Cc5ccc(O)c(O)c5)OC(=O)/C=C/c5ccc(O)c(O)c5)nn4)cc3)cc2)nn1
- Activity [1]: 65.1%

SMILES: COc1cc(/C=C/C(=O)CC(=O)/C=C/c2ccc(O)c(OC)c2)ccc1O [CURCUMIN]
- inhibition [3]: Dose-dependent effect
- inhibition [2]: Active
- Activity (SH-SY5Y [4]): inactive
- Activity (SH-SY5Y [5]): 20%
- Activity (SH-SY5Y [6]): Dose-dependent effect
- MST (Caenorhabditis elegans [7]): 25.7 h

SMILES: C#CCNC(=O)/C=C/c1ccc(O)c(O)c1
- Activity [1]: 79.4%

SMILES: O=C(O)/C=C/c1ccc(O)c(O)c1 [CAFFEIC ACID]
- Activity [1]: 91.2%
- IC50 [3]: 15.6 µM
- inhibition [3]: Dose-dependent effect
- inhibition [2]: Active
- Activity (SH-SY5Y [4]): 5%
- Activity (SH-SY5Y [5]): 20%
- Activity (SH-SY5Y [6]): Dose-dependent effect
- MST (Caenorhabditis elegans [7]): 26.3 h

SMILES: O=C(/C=C/c1ccc(O)c(O)c1)CC(=O)/C=C/c1ccc(O)c(O)c1
- Activity [1]: 11.5%

SMILES: O=C(/C=C/c1ccc(O)c(O)c1)NCc1cn(Cc2ccc(-c3ccc(Cn4cc(CNC(=O)/C=C/c5ccc(O)c(O)c5)nn4)cc3)cc2)nn1
- Activity [1]: 88.2%

SMILES: C#CCNC(=O)[C@@H](Cc1ccc(O)c(O)c1)OC(=O)/C=C/c1ccc(O)c(O)c1
- Activity [1]: 107%

SMILES: O=C(/C=C/c1ccc(O)c(O)c1)NCCCNC(=O)/C=C/c1ccc(O)c(O)c1
- Activity [1]: 52.9%
- IC50 [3]: 4.9 µM
- inhibition [3]: Dose-dependent effect
- inhibition [2]: Active
- inhibition [8]: Active
- Activity [9]: 60%
- Activity [10]: 8%
- Activity [11]: 1%
- Activity [12]: Dose-dependent effect
- IC50 [12]: 4.2 µM
- Activity [13]: inactive
- Activity [14]: Active
- Activity [15]: inactive
- Activity [16]: Active
- Activity (SH-SY5Y [4]): 19%
- Activity (SH-SY5Y [5]): 34%
- Activity (SH-SY5Y [6]): Dose-dependent effect
- Activity (SH-SY5Y [17]): 12%
- Activity (SH-SY5Y [18]): 9%
- Activity (SH-SY5Y [19]): inactive
- fold change (FC) (Caenorhabditis elegans [20]): 2.5
- MST (Caenorhabditis elegans [7]): 27.3 h

SMILES: O=C(/C=C/c1ccc(O)c(O)c1)NCCCc1cn(Cc2ccc(-c3ccc(Cn4cc(CCCNC(=O)/C=C/c5ccc(O)c(O)c5)nn4)cc3)cc2)nn1
- Activity [1]: 112%

SMILES: O=C(/C=C/c1ccc(O)c(O)c1)NCCOCCOCCOCCOCCOCCNC(=O)/C=C/c1ccc(O)c(O)c1
- Activity [1]: 67.6%
- inhibition [2]: inactive

SMILES: O=C(/C=C/c1ccc(O)c(O)c1)O[C@H](Cc1ccc(O)c(O)c1)C(=O)O
- Activity [1]: 79.1%

SMILES: O=C(/C=C/c1ccc(O)c(O)c1)NCc1cn(Cc2ccc(Cn3cc(CNC(=O)/C=C/c4ccc(O)c(O)c4)nn3)cc2)nn1
- Activity [1]: 76.5%

SMILES: C#CCCCCNC(=O)/C=C/c1ccc(O)c(O)c1
- Activity [1]: 67.6%
